Measurements reported in ChEMBL document CHEMBL5252603, “Discovery of 2-aminoquinolone acid derivatives as potent inhibitors of SARS-CoV-2” (Bioorg Med Chem Lett, 2023).

What was measured:
SARS-CoV-2 = assay: Antiviral activity against Severe acute respiratory syndrome coronavirus 2 infected in Vero cells; assay type: functional, organism-based; details: Severe acute respiratory syndrome coronavirus 2, Vero
Vero = assay: Cytotoxicity against african green monkey Vero cells; assay type: toxicity, cell-based; details: chlorocebus sabaeus
Method in brief: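 Uninfected Vero cells were tested in parallel with the antiviral immunocytochemistry assay. CC50 was derived from at least two independent experiments.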

[1] = Selectivity index, ratio of CC50 for african green monkey Vero cells to EC50 for Severe acute respiratory syndrome coronavirus 2; assay type: toxicity; details: read-out: Ratio CC50/EC50
HFL1 = assay: Cytotoxicity against human HFL1 cells; assay type: toxicity, cell-based
Method in brief: (§1)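 Cell viability was measured by the EZ-Cytox assay, with CC50 as the read-out. Cell lines: HFL-1, human embryonic lung; L929, mouse fibroblast; NIH 3T3, mouse embryonic fibroblast; CHO-K1, Chinese hamster ovary.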

L929 = assay: Cytotoxicity against mouse L929 cells; assay type: toxicity, cell-based; method in brief: as §1
NIH3T3 = assay: Cytotoxicity against mouse NIH3T3 cells; assay type: toxicity, cell-based; method in brief: as §1
CHO-K1 = assay: Cytotoxicity against CHO-K1 cells; assay type: toxicity, cell-based, Cricetulus griseus; details: chinese hamster; method in brief: as §1
[2] = target: Voltage-gated inwardly rectifying potassium channel KCNH2 (Homo sapiens, UniProt Q12809); assay: Binding affinity to human ERG; assay type: toxicity
Method in brief: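 hERG fluorescence polarization ligand-binding assay; IC50 read-out.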

CYP1A2 = target: T1, CYP1A2 (Homo sapiens, UniProt P05177); assay: Inhibition of human CYP1A2 at 10 uM relative to control; assay type: ADME
T1 sequence (P05177 whole entry): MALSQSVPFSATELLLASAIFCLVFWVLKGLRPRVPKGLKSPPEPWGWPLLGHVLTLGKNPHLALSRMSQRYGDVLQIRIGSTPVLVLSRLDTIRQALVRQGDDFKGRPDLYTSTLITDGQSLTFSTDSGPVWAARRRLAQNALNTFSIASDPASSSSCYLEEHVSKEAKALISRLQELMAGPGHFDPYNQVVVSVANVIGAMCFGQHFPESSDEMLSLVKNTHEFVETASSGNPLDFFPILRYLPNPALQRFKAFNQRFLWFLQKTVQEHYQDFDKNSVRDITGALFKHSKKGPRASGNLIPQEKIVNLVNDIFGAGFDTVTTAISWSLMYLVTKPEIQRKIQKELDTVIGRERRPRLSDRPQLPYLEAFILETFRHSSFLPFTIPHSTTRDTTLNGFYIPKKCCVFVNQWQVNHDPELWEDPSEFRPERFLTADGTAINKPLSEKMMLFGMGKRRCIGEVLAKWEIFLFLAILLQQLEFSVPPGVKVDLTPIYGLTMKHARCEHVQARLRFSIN

CYP2C9 = CYP2C9 (Homo sapiens, UniProt P11712); assay: Inhibition of human CYP2C9 at 10 uM relative to control; assay type: ADME
CYP2C19 = CYP2C19 (Homo sapiens, UniProt P33261); assay: Inhibition of human CYP2C19 at 10 uM relative to control; assay type: ADME
CYP2D6 = CYP2D6 (Homo sapiens, UniProt P10635); assay: Inhibition of human CYP2D6 at 10 uM relative to control; assay type: ADME
CYP3A4 = CYP3A4 (Homo sapiens, UniProt P08684); assay: Inhibition of human CYP3A4 at 10 uM relative to control; assay type: ADME
[3] = Microsomal stability in mouse liver microsomes assessed as compound remaining after 30 mins in presence of NADPH; assay type: ADME, Microsome; details: read-out: Stability
[4] = Microsomal stability in rat liver microsomes assessed as compound remaining after 30 mins in presence of NADPH; assay type: ADME, Microsome; details: read-out: Stability
[5] = Microsomal stability in dog liver microsomes assessed as compound remaining after 30 mins in presence of NADPH; assay type: ADME, Canis lupus familiaris, Microsome; details: read-out: Stability
[6] = Microsomal stability in human liver microsomes assessed as compound remaining after 30 mins in presence of NADPH; assay type: ADME, Microsome; details: read-out: Stability

Sequence of CYP2C19 (P33261 whole entry): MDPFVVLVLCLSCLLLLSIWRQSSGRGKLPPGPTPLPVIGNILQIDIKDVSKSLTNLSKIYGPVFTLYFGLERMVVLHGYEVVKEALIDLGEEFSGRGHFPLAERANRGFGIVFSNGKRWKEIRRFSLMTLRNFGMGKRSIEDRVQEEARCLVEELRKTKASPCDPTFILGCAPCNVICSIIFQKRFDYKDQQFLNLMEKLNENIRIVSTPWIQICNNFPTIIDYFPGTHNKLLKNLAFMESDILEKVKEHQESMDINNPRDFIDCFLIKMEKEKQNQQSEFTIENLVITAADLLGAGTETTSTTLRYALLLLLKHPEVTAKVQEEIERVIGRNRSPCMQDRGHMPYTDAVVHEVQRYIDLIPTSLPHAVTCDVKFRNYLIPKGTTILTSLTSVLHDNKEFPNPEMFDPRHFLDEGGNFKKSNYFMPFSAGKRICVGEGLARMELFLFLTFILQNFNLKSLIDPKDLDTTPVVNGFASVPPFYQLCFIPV
Sequence of Voltage-gated inwardly rectifying potassium channel KCNH2 (Q12809 whole entry): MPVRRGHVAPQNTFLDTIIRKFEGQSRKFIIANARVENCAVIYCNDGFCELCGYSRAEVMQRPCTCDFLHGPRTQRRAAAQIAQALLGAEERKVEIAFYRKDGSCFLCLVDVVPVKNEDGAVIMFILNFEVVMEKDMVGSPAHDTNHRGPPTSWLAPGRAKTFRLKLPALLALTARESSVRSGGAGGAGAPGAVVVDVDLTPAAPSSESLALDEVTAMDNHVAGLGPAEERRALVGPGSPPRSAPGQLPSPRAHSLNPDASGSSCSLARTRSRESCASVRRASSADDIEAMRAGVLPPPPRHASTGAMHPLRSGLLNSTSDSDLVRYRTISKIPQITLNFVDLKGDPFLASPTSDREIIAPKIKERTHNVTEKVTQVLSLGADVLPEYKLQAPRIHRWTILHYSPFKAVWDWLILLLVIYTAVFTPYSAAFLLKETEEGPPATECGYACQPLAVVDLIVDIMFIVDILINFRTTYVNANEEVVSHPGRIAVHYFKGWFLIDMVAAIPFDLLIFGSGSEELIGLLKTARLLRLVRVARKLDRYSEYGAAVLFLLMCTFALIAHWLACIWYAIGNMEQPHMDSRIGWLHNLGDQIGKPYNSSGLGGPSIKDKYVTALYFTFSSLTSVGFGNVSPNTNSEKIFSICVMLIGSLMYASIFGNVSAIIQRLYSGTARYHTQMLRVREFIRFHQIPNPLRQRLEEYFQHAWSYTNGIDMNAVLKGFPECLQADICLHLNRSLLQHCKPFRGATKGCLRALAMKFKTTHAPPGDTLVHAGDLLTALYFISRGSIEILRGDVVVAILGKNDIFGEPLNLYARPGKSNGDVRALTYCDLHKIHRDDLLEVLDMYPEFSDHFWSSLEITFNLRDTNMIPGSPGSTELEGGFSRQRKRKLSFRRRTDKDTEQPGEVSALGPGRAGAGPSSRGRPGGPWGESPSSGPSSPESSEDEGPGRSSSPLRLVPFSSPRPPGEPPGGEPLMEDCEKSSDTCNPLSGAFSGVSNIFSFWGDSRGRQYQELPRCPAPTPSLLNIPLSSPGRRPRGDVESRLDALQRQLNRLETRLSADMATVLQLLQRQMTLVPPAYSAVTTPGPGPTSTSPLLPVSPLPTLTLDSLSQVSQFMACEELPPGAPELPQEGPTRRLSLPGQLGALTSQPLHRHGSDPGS
Sequence of CYP3A4 (P08684 whole entry): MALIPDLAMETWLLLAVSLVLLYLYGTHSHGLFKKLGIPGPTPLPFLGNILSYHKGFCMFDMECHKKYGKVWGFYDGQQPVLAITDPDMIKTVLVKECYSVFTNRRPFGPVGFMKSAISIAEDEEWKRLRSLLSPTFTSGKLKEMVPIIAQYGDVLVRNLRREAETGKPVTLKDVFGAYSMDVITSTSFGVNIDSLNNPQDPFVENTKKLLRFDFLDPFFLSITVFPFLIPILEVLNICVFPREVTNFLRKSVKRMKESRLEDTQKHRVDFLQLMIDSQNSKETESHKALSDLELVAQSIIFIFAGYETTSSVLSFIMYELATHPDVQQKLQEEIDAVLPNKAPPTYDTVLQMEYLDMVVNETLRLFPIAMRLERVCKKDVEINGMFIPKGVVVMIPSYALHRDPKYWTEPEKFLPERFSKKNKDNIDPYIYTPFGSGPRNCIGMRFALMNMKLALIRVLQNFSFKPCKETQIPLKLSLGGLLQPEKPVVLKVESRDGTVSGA
Sequence of CYP2C9 (P11712 whole entry): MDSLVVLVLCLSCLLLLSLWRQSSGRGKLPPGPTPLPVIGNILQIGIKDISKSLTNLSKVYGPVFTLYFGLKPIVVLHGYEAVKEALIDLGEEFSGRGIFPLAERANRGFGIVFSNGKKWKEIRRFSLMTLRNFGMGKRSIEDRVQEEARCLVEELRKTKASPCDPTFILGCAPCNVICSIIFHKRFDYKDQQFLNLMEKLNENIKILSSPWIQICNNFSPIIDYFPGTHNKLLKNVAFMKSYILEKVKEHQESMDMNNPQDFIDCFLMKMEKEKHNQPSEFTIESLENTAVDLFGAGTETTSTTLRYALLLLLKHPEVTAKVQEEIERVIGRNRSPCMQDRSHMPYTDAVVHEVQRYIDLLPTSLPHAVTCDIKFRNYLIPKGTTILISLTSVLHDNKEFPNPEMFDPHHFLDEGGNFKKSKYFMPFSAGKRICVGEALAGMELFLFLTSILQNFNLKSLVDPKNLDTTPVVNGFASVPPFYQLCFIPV
Sequence of CYP2D6 (P10635 whole entry): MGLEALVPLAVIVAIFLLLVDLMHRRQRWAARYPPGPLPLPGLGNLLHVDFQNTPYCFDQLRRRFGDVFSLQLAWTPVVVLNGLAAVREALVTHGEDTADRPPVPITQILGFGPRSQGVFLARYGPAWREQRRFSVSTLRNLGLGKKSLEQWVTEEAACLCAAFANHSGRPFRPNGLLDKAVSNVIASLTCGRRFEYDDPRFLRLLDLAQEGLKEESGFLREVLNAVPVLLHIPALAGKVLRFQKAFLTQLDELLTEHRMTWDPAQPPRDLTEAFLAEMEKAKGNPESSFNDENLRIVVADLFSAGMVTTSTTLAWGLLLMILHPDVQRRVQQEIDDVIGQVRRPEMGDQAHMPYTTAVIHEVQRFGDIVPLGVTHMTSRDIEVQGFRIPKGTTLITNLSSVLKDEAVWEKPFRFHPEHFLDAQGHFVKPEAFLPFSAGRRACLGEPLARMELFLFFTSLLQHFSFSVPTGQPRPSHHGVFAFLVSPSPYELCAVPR

Structure (SMILES) | EC50 (SARS-CoV-2) [µM] | CC50 (Vero) [µM] | selectivity ratio [1] | further results
COc1ccc2[nH]c(Nc3cccc(F)c3)c(C(=O)O)c(=O)c2c1 | 3.3 | > 25 | 7.6 | 
O=C(O)c1c(Nc2cccc(F)c2)[nH]c2ccccc2c1=O | 4 | > 25 | 6.2 | 
O=c1cc(Nc2cccc(F)c2)[nH]c2cc(F)c(F)cc12 | > 25 | > 25 | 1 | 
CN(C)CCCNc1[nH]c2cc(Cl)ccc2c(=O)c1C(=O)O | > 25 | > 25 | 1 | 
O=C(O)c1c(Nc2cccc(F)c2)[nH]c2cc(Cl)ccc2c1=O | 1.5 | > 25 | 16 | CC50 (HFL1): 48 µM; CC50 (L929): > 100 µM; CC50 (NIH3T3): 67 µM; CC50 (CHO-K1): 55 µM; IC50 [2]: > 100 µM; inhibition at 10 µM (CYP1A2): 72%; inhibition at 10 µM (CYP2C9): 59%; inhibition at 10 µM (CYP2C19): 9%; inhibition at 10 µM (CYP2D6): 3%; inhibition at 10 µM (CYP3A4): < 1%; remaining at 0.5 h [3]: 24%; remaining at 0.5 h [4]: 14%; remaining at 0.5 h [5]: 65%; remaining at 0.5 h [6]: 62%
COC(=O)c1c([S+](C)[O-])[nH]c2cc(Cl)ccc2c1=O (stereo not drawn) | 9.4 | 12 | 1.3 | 
O=C(O)c1c(Nc2ccc(F)cc2)[nH]c2cc(F)c(F)cc2c1=O | 3.5 | > 25 | 7.2 | 
O=C(O)c1c(Nc2cccc(F)c2)[nH]c2cc(F)c(F)cc2c1=O | 3.3 | > 25 | 7.5 | 
COC(=O)c1c([S+](C)[O-])[nH]c2ccccc2c1=O (stereo not drawn) | 13.4 | > 25 | 1.9 | 
CCC(CC)COC(=O)[C@H](C)N[P@](=O)(OC[C@H]1O[C@@](C#N)(c2ccc3c(N)ncnn23)[C@H](O)[C@@H]1O)Oc1ccccc1 |  | > 25 |  | 
O=C(O)c1c(Nc2ccc(F)cc2)[nH]c2ccc(Cl)cc2c1=O | 2.8 | > 25 | 8.9 | 
O=C(O)c1c(Nc2cccc(F)c2)[nH]c2ccc(Cl)cc2c1=O | 1.5 | > 25 | 17 | 
CCN(CC)CCCC(C)Nc1ccnc2cc(Cl)ccc12 (stereo not drawn) [CHLOROQUINE] | 8.2 | > 25 | 3 | 
O=C(O)c1c(NC2CCCCC2)[nH]c2cc(Cl)ccc2c1=O | 4.4 | > 25 | 5.7 | 
CNC(=O)c1c(Nc2cccc(F)c2)[nH]c2cc(Cl)ccc2c1=O | 7.9 | > 25 | 3.2 | 
CC(C)(C)[C@H](NC(=O)C(F)(F)F)C(=O)N1C[C@H]2[C@@H]([C@H]1C(=O)N[C@H](C#N)C[C@@H]1CCNC1=O)C2(C)C |  | > 25 |  | 
